Results pooled from the literature.
Compare with care: the assays were run in different laboratories. pIC50: −log10 of the molar value.
Effect on: cell growth or viability

Compound	cell line	method	time	pIC50
C/C(=N\N=C(/C)c1c(O)c2ccccc2oc1=O)c1c(O)c2ccccc2oc1=O	BEAS-2B	MTT	48 h	4.53
OCc1ccc(N2CCc3cccc(F)c3C2)cc1Cl	RBE	ATP luminescence		> 6.70
CCOC(=O)c1c(C)nc2ccc(-c3ccc(F)cc3F)cc2c1O	MDA-MB-468	MTT	48 h	5.10
COc1cc(Cn2nc(-c3ccc(CO)o3)c3ccccc32)ccn1	RBE	ATP luminescence		6.42
OC1CCN(c2ccc(/C=N/NC(=S)Nc3ccc(Br)cc3)cc2)CC1	BEAS-2B	MTT	24 h	4.70
Cc1nc2ccc(-c3cccc(F)c3)cc2c(O)c1C(=O)O	MDA-MB-468	MTT	48 h	≤ 4.00
Nc1nc2cc(CC[C@H]3C[C@@H](n4ccc5c(N)ncnc54)[C@H](O)[C@@H]3O)ccc2cc1Br	MDA-MB-435S	CCK-8	72 h	< 4.00
OCn1ccnc1	BEAS-2B	MTT	24 h	< 3.10
Fc1ccc2c(-c3nnc(Cc4ccccc4)s3)nn(Cc3ccccc3)c2c1	human Fibroblast		48 h	3.22
Cc1nc2ccc(-c3ccc(F)c(F)c3)cc2c(O)c1C(=O)O	MDA-MB-468	MTT	48 h	≤ 4.00
Cc1ccc(CNC(=S)N/N=C/c2ccc(N3CCC(O)CC3)cc2)cc1	BEAS-2B	MTT	24 h	4.80
OCc1ccc(-c2nn(Cc3ccccc3)c3cccnc23)o1	RBE	ATP luminescence		5.61
COc1ccc2c(-c3nc(-c4ccccc4)no3)nn(Cc3ccncc3)c2c1	human Fibroblast		48 h	3.91
CNCc1ccc(-c2nn(Cc3ccccc3)c3ccccc23)o1	RBE	ATP luminescence		4.67
CN1CCC(NC2CCc3[nH]c4c(C(N)=O)ccc(-c5ccccc5Cl)c4c3C2)CC1 (centres unmarked)	SGC-7901		96 h	7.76
Cc1nnc(-c2nn(Cc3ccc(Cl)cc3Cl)c3ccccc23)o1	human Fibroblast		48 h	4.01
OCc1ccc(-c2nn(Cc3cccnc3)c3cccnc23)o1	RBE	ATP luminescence		5.30
OC1CCN(c2ccc(/C=N/NC(=S)Nc3ccccc3)cc2)CC1	BEAS-2B	MTT	24 h	4.72
C/C(=N\C(=N)/N=C(\C)c1c(O)c2ccccc2oc1=O)c1c(O)c2ccccc2oc1=O	BEAS-2B	MTT	48 h	4.35
Cc1cnc(Cn2nc(-c3ccc(CO)o3)c3ccccc32)s1	RBE	ATP luminescence		5.98
